Measured values: ChEMBL document CHEMBL1165873, “Synthesis and in vitro study of methylene-bis-tetrahydro[1,3]thiazolo[4,5-c]isoxazoles as potential nematicidal agents” (2010)
≈ marks a conversion by molar mass, not a printed value. Calls of active or inactive are those of the source. The rule behind the calls is not given here.

Tests used:
Aspergillus fumigatus = experiment: Antifungal activity against Aspergillus fumigatus HIC 6094 after 48 hrs by broth dilution method; format: functional; settings: HIC 6094, 48 h
Procedure, shortened: (§1)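 Fungi grown on potato dextrose agar for two weeks at 28 °C. Spores washed three times and resuspended in water at 10⁵ spores/mL initial inoculum. Compounds dissolved in DMSO, serial twofold dilutions 120–0.9 µM in potato dextrose broth. Wells inoculated with about 10^4 cells/mL and incubated ~48–72 h at 28 °C. MIC (µM) read against controls; NCCLS broth dilution.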

Trichophyton rubrum = experiment: Antifungal activity against Trichophyton rubrum IFO 9185 after 48 hrs by broth dilution method; format: functional; settings: IFO 9185, 48 h; procedure, shortened: as §1
Caenorhabditis elegans = experiment: Nematicidal activity against Caenorhabditis elegans assessed as immobile nematodes after 2 days; format: functional, organism-based
Procedure, shortened: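 Worms raised on 8P plates with Na22 bacteria as food. Adults from five-day cultures suspended in water at about 100–250 nematodes/mL. 100 µL of suspension added to compound solutions at various concentrations in 24-well plates at 25 °C. Percentage of immobile worms scored after two days; LD50 derived.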

[1] = system: Trichophyton mentagrophytes; experiment: Antifungal activity against Trichophyton mentagrophytes IFO 40996 after 48 hrs by broth dilution method; format: functional; settings: IFO 40996, 48 h; procedure, shortened: as §1
[2] = system: Ditylenchus myceliophagus; experiment: Nematicidal activity against Ditylenchus myceliophagus assessed as immobile nematodes after 2 days; format: functional
Candida albicans = experiment: Antifungal activity against Candida albicans ATCC 10231 after 48 hrs by broth dilution method; format: functional; settings: ATCC 10231, 48 h
Procedure, shortened: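 Yeast grown 48 h at 28 °C in YPD broth (1% yeast extract, 2% peptone, 2% dextrose), centrifuged and washed twice in sterile water. Compounds dissolved in DMSO, serial twofold dilutions 120–0.9 µM in potato dextrose broth. Wells inoculated with about 10^3 cells/mL and incubated ~48–72 h at 28 °C. MIC (µM) read against controls; NCCLS broth dilution.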

Structure (SMILES)	MIC (Aspergillus fumigatus) [µM]	MIC (Trichophyton rubrum) [µM]	Activity (Caenorhabditis elegans)	MIC [1] [µM]	Activity [2]	MIC (Candida albicans) [µM]
COc1ccc(Cc2ccc(OC)c(C3SC4C(=NOC4c4ccc(F)cc4)N3c3ccc(O)cc3)c2)cc1C1SC2C(=NOC2c2ccc(F)cc2)N1c1ccc(O)cc1 (centres undefined)	15 (≈ 12.9 µg/mL)	7.5 (≈ 6.43 µg/mL)	Active	7.5 (≈ 6.43 µg/mL)	Active	15 (≈ 12.9 µg/mL)
COc1ccccc1C1SC2C(=NOC2c2ccc(F)cc2)N1c1ccc(Cl)cc1 (centres undefined)	30 (≈ 13.2 µg/mL)	30 (≈ 13.2 µg/mL)		30 (≈ 13.2 µg/mL)		30 (≈ 13.2 µg/mL)
COc1ccc(Cc2ccc(OC)c(C3SC4C(=NOC4c4ccc(F)cc4)N3c3ccc(Cl)cc3)c2)cc1C1SC2C(=NOC2c2ccc(F)cc2)N1c1ccc(Cl)cc1 (centres undefined)	3.75 (≈ 3.35 µg/mL)	3.75 (≈ 3.35 µg/mL)	Active	3.75 (≈ 3.35 µg/mL)	Active	3.75 (≈ 3.35 µg/mL)
COc1ccc(Cc2ccc(OC)c(C3SC4C(=NOC4c4ccc(F)cc4)N3c3ccc(C)cc3)c2)cc1C1SC2C(=NOC2c2ccc(F)cc2)N1c1ccc(C)cc1 (centres undefined)	30 (≈ 25.6 µg/mL)	> 120	Active	15 (≈ 12.8 µg/mL)	Active	7.5 (≈ 6.4 µg/mL)
COc1ccccc1C1SC2C(=NOC2c2ccc(F)cc2)N1c1ccccc1C (centres undefined)	30 (≈ 12.6 µg/mL)	15 (≈ 6.31 µg/mL)		30 (≈ 12.6 µg/mL)		60 (≈ 25.2 µg/mL)
COc1ccc(Cc2ccc(OC)c(C3SC4C(=NOC4c4ccc(F)cc4)N3c3ccc([N+](=O)[O-])cc3)c2)cc1C1SC2C(=NOC2c2ccc(F)cc2)N1c1ccc([N+](=O)[O-])cc1 (centres undefined)	30 (≈ 27.4 µg/mL)	30 (≈ 27.4 µg/mL)	Active	7.5 (≈ 6.86 µg/mL)	Active	15 (≈ 13.7 µg/mL)
COc1ccccc1C1SC2C(=NOC2c2ccc(F)cc2)N1c1ccc(F)cc1 (centres undefined)	60 (≈ 25.5 µg/mL)	60 (≈ 25.5 µg/mL)		60 (≈ 25.5 µg/mL)		120 (≈ 50.9 µg/mL)
COc1ccc(Cc2ccc(OC)c(C3SC4C(=NOC4c4ccc(F)cc4)N3c3ccc(F)cc3)c2)cc1C1SC2C(=NOC2c2ccc(F)cc2)N1c1ccc(F)cc1 (centres undefined)	3.75 (≈ 3.23 µg/mL)	3.75 (≈ 3.23 µg/mL)	Active	3.75 (≈ 3.23 µg/mL)	Active	3.75 (≈ 3.23 µg/mL)
COc1ccccc1C1SC2C(=NOC2c2ccc(F)cc2)N1c1ccccc1 (centres undefined)	> 120	> 120		> 120		120 (≈ 48.8 µg/mL)
COc1ccccc1C1SC2C(=NOC2c2ccc(F)cc2)N1c1ccc([N+](=O)[O-])cc1 (centres undefined)	60 (≈ 27.1 µg/mL)	120 (≈ 54.2 µg/mL)		30 (≈ 13.5 µg/mL)		30 (≈ 13.5 µg/mL)
COc1ccc(Cc2ccc(OC)c(C3SC4C(=NOC4c4ccc(F)cc4)N3c3ccccc3C)c2)cc1C1SC2C(=NOC2c2ccc(F)cc2)N1c1ccccc1C (centres undefined)	3.75 (≈ 3.2 µg/mL)	3.75 (≈ 3.2 µg/mL)	Active	3.75 (≈ 3.2 µg/mL)	Active	3.75 (≈ 3.2 µg/mL)
COc1ccccc1C1SC2C(=NOC2c2ccc(F)cc2)N1c1ccc(O)cc1 (centres undefined)	60 (≈ 25.3 µg/mL)	> 120		60 (≈ 25.3 µg/mL)		60 (≈ 25.3 µg/mL)
COc1ccc(Cc2ccc(OC)c(C3SC4C(=NOC4c4ccc(F)cc4)N3c3ccccc3)c2)cc1C1SC2C(=NOC2c2ccc(F)cc2)N1c1ccccc1 (centres undefined)	60 (≈ 49.5 µg/mL)	30 (≈ 24.7 µg/mL)	Active	60 (≈ 49.5 µg/mL)	Active	30 (≈ 24.7 µg/mL)
COc1ccccc1C1SC2C(=NOC2c2ccc(F)cc2)N1c1ccc(C)cc1 (centres undefined)	120 (≈ 50.5 µg/mL)	> 120		120 (≈ 50.5 µg/mL)		60 (≈ 25.2 µg/mL)
C[C@@H]1[C@H](O)[C@@H](C)/C=C/C=C/C=C/C=C/C=C/C=C/C=C/[C@H](O[C@@H]2O[C@H](C)[C@@H](O)[C@H](N)[C@@H]2O)C[C@@H]2O[C@](O)(C[C@@H](O)C[C@@H](O)[C@H](O)CC[C@@H](O)C[C@@H](O)CC(=O)O[C@H]1C)C[C@H](O)[C@H]2C(=O)O [AMPHOTERICIN B]	3.75 (≈ 3.47 µg/mL)	3.75 (≈ 3.47 µg/mL)		3.75 (≈ 3.47 µg/mL)		7.5 (≈ 6.93 µg/mL)
